Laboratory results as given in ChEMBL document CHEMBL1143279, “Synthesis, reduction potentials, and antitubercular activity of ring A/B analogues of the bioreductive drug (6S)-2-nitro-6-{[4-(trifluoromethoxy)benzyl]oxy}-6,7-dihydro-5H-imidazo[2,1-b][1,3]oxazine (PA-824)” (J Med Chem, 2009).
In brackets after ≈: the same amount, converted by molar mass.

Tests used:
[1] = system: Vero; assay: Cytotoxicity against african green monkey Vero cells after 72 hrs; type: cell-based; details: Chlorocebus sabaeus
Outline: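 VERO (CCL-81) monolayers exposed 72 h to 3-fold serial dilutions of compound. Viability read by tetrazolium dye reduction, product absorbance at 490 nm. Untreated cells set 0% inhibition, SDS-lysed cells 100% inhibition.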

[2] = system: Mycobacterium tuberculosis; assay: Antimicrobial activity against Mycobacterium tuberculosis after 8 days in aerobic condition by alamar blue assay; type: functional; details: 192 h
Outline: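 Replicating M. tb was tested in an 8-day microplate assay. Alamar blue was added on day 7 to measure growth. The MIC was taken as the lowest drug concentration giving >90% inhibition.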

[3] = system: Mycobacterium tuberculosis; assay: Antimicrobial activity against Mycobacterium tuberculosis assessed as growth inhibition at 100 uM after 8 days under aerobic condition by alamar blue assay; type: functional; details: 192 h
[4] = system: Mycobacterium tuberculosis; assay: Antimicrobial activity against Mycobacterium tuberculosis after 11 days under anaerobic condition by luminescence-based low oxygen recovery assay; type: functional; details: 264 h
[5] = system: Mycobacterium tuberculosis; assay: Antimicrobial activity against Mycobacterium tuberculosis assessed as growth inhibition at 100 uM after 11 days under anaerobic condition by luminescence-based low oxygen recovery assay; type: functional; details: 264 h

| SMILES | IC50 [1] | MIC [2] | inhibition at 100 µM [3] | MIC [4] | inhibition at 100 µM [5] |
| --- | --- | --- | --- | --- | --- |
| O=[N+]([O-])c1cn2c(n1)OCC(OCc1ccc(OC(F)(F)F)cc1)C2 (stereo unspecified) | > 128 µM |  |  |  |  |
| O=[N+]([O-])c1nc2n(n1)C[C@H](OCc1ccc(OC(F)(F)F)cc1)CO2 | > 128 µM | > 128 µM | 81% |  |  |
| O=[N+]([O-])c1nc2n(n1)C[C@@H](OCc1ccc(OC(F)(F)F)cc1)CO2 | > 128 µM | > 128 µM | 84% |  |  |
| O=[N+]([O-])c1nc2n(n1)C[C@H](OCc1ccc(OCc3ccccc3)cc1)CO2 |  | > 128 µM | 18% |  |  |
| O=[N+]([O-])c1cn2c(n1)CCC(OCc1ccc(OCc3ccccc3)cc1)C2 (stereo unspecified) |  | > 128 µM | 5% | > 128 µM | 49% |
| O=[N+]([O-])c1cn2c(n1)NCC(OCc1ccc(OC(F)(F)F)cc1)C2 (stereo unspecified) |  | > 128 µM | 63% | > 128 µM | 64% |
| CN1CC(OCc2ccc(OCc3ccccc3)cc2)Cn2nc([N+](=O)[O-])cc21 (stereo unspecified) | > 128 µM | > 128 µM | 58% | > 128 µM | 3% |
| O=[N+]([O-])c1cc2n(n1)CC(OCc1ccc(OC(F)(F)F)cc1)CN2 (stereo unspecified) |  | > 128 µM | 61% | 111 µM (≈ 39.8 µg/mL) |  |
| O=[N+]([O-])c1cc2n(n1)CC(OCc1ccc(OCc3ccccc3)cc1)CN2 (stereo unspecified) |  | > 128 µM | 55% | > 128 µM | 41% |
| O=[N+]([O-])c1cn2c(n1)OCC(OCc1ccc(OCc3ccccc3)cc1)C2 (stereo unspecified) | > 128 µM |  |  |  |  |
| O=[N+]([O-])c1cn2c(n1)SCC(OCc1ccc(OC(F)(F)F)cc1)C2 (stereo unspecified) | > 128 µM | 1.1 µM (≈ 0.413 µg/mL) |  | 13 µM (≈ 4.88 µg/mL) |  |
| O=[N+]([O-])c1cn2c(n1)[S+]([O-])CC(OCc1ccc(OC(F)(F)F)cc1)C2 (stereo unspecified) | > 128 µM | > 128 µM | 87% | 92 µM (≈ 36 µg/mL) |  |
| O=[N+]([O-])c1cn2c(n1)[S+]([O-])CC(OCc1ccc(OCc3ccccc3)cc1)C2 (stereo unspecified) | 63 µM | > 128 µM | 23% | > 128 µM | 20% |
| O=[N+]([O-])c1cn2c(n1)S(=O)(=O)CC(OCc1ccc(OC(F)(F)F)cc1)C2 (stereo unspecified) | > 128 µM | > 128 µM | 89% | 89 µM (≈ 36.3 µg/mL) |  |
| O=[N+]([O-])c1cn2c(n1)SCC(OCc1ccc(OCc3ccccc3)cc1)C2 (stereo unspecified) | > 128 µM | 1.1 µM (≈ 0.437 µg/mL) |  | 11 µM (≈ 4.37 µg/mL) |  |
| O=[N+]([O-])c1cc2n(n1)CC(OCc1ccc(OCc3ccccc3)cc1)CO2 (stereo unspecified) | 82 µM | > 128 µM | 38% | > 128 µM | 19% |
| O=[N+]([O-])c1cn2c(n1)S(=O)(=O)CC(OCc1ccc(OCc3ccccc3)cc1)C2 (stereo unspecified) | > 128 µM | > 128 µM | 61% | > 128 µM | 79% |
| O=[N+]([O-])c1cn2c(n1)CCC(OCc1ccc(OC(F)(F)F)cc1)C2 (stereo unspecified) |  | 126 µM (≈ 45 µg/mL) |  | > 128 µM | 75% |
| O=[N+]([O-])c1cc2n(n1)CC(OCc1ccc(OC(F)(F)F)cc1)CO2 (stereo unspecified) | 88 µM | > 128 µM | 89% |  | 86% |
| CN1CC(OCc2ccc(OC(F)(F)F)cc2)Cn2nc([N+](=O)[O-])cc21 (stereo unspecified) | > 128 µM | > 128 µM | 61% | > 128 µM | 37% |
